Measured values published in ChEMBL document CHEMBL5032518, “Discovery of a cryptic site at the interface 2 of TEAD - Towards a new family of YAP/TAZ-TEAD inhibitors” (Eur J Med Chem, 2021).
pEC50, pIC50, pKd: −log10 of the molar value. Active and inactive are the calls of the source. The calls are words filed in the database; no cut-off is given here.

Tests used:
HEK-293T = assay: Cytotoxicity against human HEK293T cells transfected with TEAD assessed as reduction of beta-galactosidase activity at 10 uM measured after 16 hrs by luciferase reporter gene assay; assay type: cell-based
Procedure, shortened: (§1)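 HEK293T cells transfected with a TEAD luciferase reporter (8xGTIIC-Luciferase) and treated at 10 µM for 16 h. References were dasatinib at 100 nM and MGH-CP1 at 10 µM. β-Galactosidase activity used both to normalize luciferase and to estimate cytotoxicity; viability also checked visually. At least three independent experiments in biological triplicate; Kruskal-Wallis tests.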

SH-SY5Y [1] = assay: Effect on Cyr61 protein expression in human SH-SY5Y cells lacking YAP/TAZ expression at 10 uM measured after 48 hrs by western blot analysis; assay type: functional, cell-based
MDA-MB-231 [2] = assay: Inhibition of YAP/TAZ-TEAD interaction in human MDA-MB-231 cells assessed as reduction in Cyr61 mRNA expression at 10 uM measured after 24 hrs by qRT-PCR analysis; assay type: cell-based
Procedure, shortened: (§2)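 MDA-MB-231 cells exposed to 10 µM for 24 h, with DMSO and dasatinib (100 nM) as controls. Total RNA purified, integrity checked on agarose gel. RT-qPCR with gene-specific primers; relative expression by 2^-ΔΔCt normalized to MAN2B1. At least triplicates; Kruskal-Wallis tests.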

SH-SY5Y [3] = assay: Effect on CTGF protein expression in human SH-SY5Y cells lacking YAP/TAZ expression at 10 uM measured after 48 hrs by western blot analysis; assay type: functional, cell-based
HeLa [4] = assay: Inhibition of YAP/TAZ-TEAD interaction in human HeLa cells assessed as reduction in AXL mRNA expression at 10 uM measured after 24 hrs by qRT-PCR analysis; assay type: cell-based
MDA-MB-231 [5] = assay: Inhibition of YAP/TAZ-TEAD interaction in human MDA-MB-231 cells assessed as reduction in Cyr61 protein expression at 10 uM measured after 48 hrs by western blot analysis; assay type: cell-based
Procedure, shortened: (§3)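 MDA-MB-231 cells grown in DMEM with 0.2% heat-inactivated FBS and 2 mM L-glutamine, and exposed to 10 µM for 48 h, with dasatinib at 100 nM as control. Total extracts prepared in RIPA-based buffer with protease/phosphatase inhibitors, then Western blot. At least three independent experiments in biological triplicate.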

HeLa [6] = assay: Inhibition of YAP/TAZ-TEAD interaction in human HeLa cells assessed as reduction in Cyr61 mRNA expression at 10 uM measured after 24 hrs by qRT-PCR analysis; assay type: cell-based
HeLa [7] = assay: Inhibition of YAP/TAZ-TEAD interaction in human HeLa cells assessed as reduction in Survivin protein expression at 10 uM measured after 48 hrs by western blot analysis; assay type: cell-based
HeLa [8] = assay: Inhibition of YAP/TAZ-TEAD interaction in human HeLa cells assessed as reduction in Cyr61 protein expression at 10 uM measured after 48 hrs by western blot analysis; assay type: cell-based
HeLa [9] = assay: Inhibition of YAP/TAZ-TEAD interaction in human HeLa cells assessed as reduction in CTGF mRNA expression at 10 uM measured after 24 hrs by qRT-PCR analysis; assay type: cell-based
MDA-MB-231 [10] = assay: Inhibition of YAP/TAZ-TEAD interaction in human MDA-MB-231 cells assessed as reduction in CTGF protein expression at 10 uM measured after 48 hrs by western blot analysis; assay type: cell-based; procedure, shortened: as §3
SH-SY5Y [11] = assay: Effect on CTGF mRNA expression in human SH-SY5Y cells lacking YAP/TAZ expression at 10 uM measured after 24 hrs by qRT-PCR analysis; assay type: functional, cell-based
MDA-MB-231 [12] = assay: Inhibition of YAP/TAZ-TEAD interaction in human MDA-MB-231 cells assessed as reduction in CTGF mRNA expression at 10 uM measured after 24 hrs by qRT-PCR analysis; assay type: cell-based; procedure, shortened: as §2
HeLa [13] = assay: Inhibition of YAP/TAZ-TEAD interaction in human HeLa cells assessed as reduction in AXL protein expression at 10 uM measured after 48 hrs by western blot analysis; assay type: cell-based
SH-SY5Y [14] = assay: Effect on AXL mRNA expression in human SH-SY5Y cells lacking YAP/TAZ expression at 10 uM measured after 24 hrs by qRT-PCR analysis; assay type: functional, cell-based
MDA-MB-231 [15] = assay: Inhibition of YAP/TAZ-TEAD interaction in human MDA-MB-231 cells assessed as reduction in Survivin protein expression at 10 uM measured after 48 hrs by western blot analysis; assay type: cell-based; procedure, shortened: as §3
SH-SY5Y [16] = assay: Effect on Survivin protein expression in human SH-SY5Y cells lacking YAP/TAZ expression at 10 uM measured after 48 hrs by western blot analysis; assay type: functional, cell-based
MDA-MB-231 [17] = assay: Inhibition of YAP/TAZ-TEAD interaction in human MDA-MB-231 cells assessed as reduction in AXL protein expression at 10 uM measured after 48 hrs by western blot analysis; assay type: cell-based; procedure, shortened: as §3
HEK293T = assay: Inhibition of TEAD (unknown origin) transfected in HEK293T cells assessed as inhibition of TEAD transcriptional activity at 10 uM measured after 16 hrs by luciferase reporter gene assay; assay type: cell-based; conditions: Homo sapiens; procedure, shortened: as §1
[18] = Inhibition of TEAD (unknown origin) transfected in HEK293T cells assessed as inhibition of TEAD transcriptional activity measured after 16 hrs by luciferase reporter gene assay; assay type: cell-based; conditions: Homo sapiens, HEK-293T
Procedure, shortened: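 HEK293T cells transfected with the 8xGTIIC-Luciferase TEAD reporter. Dose-response curves used to derive IC50, with luciferase normalized to β-galactosidase.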

SH-SY5Y [19] = assay: Effect on Cyr61 mRNA expression in human SH-SY5Y cells lacking YAP/TAZ expression at 10 uM measured after 24 hrs by qRT-PCR analysis; assay type: functional, cell-based
SH-SY5Y [20] = assay: Effect on AXL protein expression in human SH-SY5Y cells lacking YAP/TAZ expression at 10 uM measured after 48 hrs by western blot analysis; assay type: functional, cell-based
MDA-MB-231 [21] = assay: Antiproliferative activity against human MDA-MB-231 cells assessed as reduction in cell proliferation at 10 uM measured after 48 hrs by IncuCyte live-cell imaging assay; assay type: functional
Procedure, shortened: (§4)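 MDA-MB-231 cells plated in triplicate at low density (2.5 × 10³ cells/well) in low serum (0.2%). Test agent added at several concentrations 24 h after plating. Cell number tracked by live-cell imaging every 3 h for up to 72 h; independent triplicates, mean ± SD, n = 3.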

MDA-MB-231 [22] = assay: Inhibition of YAP/TAZ-TEAD interaction in human MDA-MB-231 cells assessed as reduction in AXL mRNA expression at 10 uM measured after 24 hrs by qRT-PCR analysis; assay type: cell-based; procedure, shortened: as §2
HeLa [23] = assay: Inhibition of YAP/TAZ-TEAD interaction in human HeLa cells assessed as reduction in CTGF protein expression at 10 uM measured after 48 hrs by western blot analysis; assay type: cell-based
[24] = biological target: T1, Transcriptional enhancer factor TEF-4 (Homo sapiens, UniProt Q15562); assay: Binding affinity to eGFP-fused human TEAD2 (217 to 447 residues) expressed in CHO-K1 cells by microscale thermophoresis analysis
T1 sequence (Q15562 whole entry, the tested form may be a part): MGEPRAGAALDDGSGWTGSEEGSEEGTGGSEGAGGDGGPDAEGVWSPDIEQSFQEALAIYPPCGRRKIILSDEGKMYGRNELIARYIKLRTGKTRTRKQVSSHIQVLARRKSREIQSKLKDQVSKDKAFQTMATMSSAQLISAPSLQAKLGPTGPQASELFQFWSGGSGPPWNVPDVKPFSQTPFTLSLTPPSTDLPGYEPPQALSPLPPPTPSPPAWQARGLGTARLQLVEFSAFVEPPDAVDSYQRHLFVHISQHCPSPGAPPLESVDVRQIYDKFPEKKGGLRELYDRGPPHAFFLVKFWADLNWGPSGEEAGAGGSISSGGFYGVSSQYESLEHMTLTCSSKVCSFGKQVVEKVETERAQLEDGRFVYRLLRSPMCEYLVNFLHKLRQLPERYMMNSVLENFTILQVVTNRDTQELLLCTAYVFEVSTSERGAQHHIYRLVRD
Procedure, shortened: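 MST on GFP-labeled hTEAD2_217-447 in CHO-K1 cell lysate, MST power 40%. hYAP_50-102 used as control binder. Kd determined; triplicate runs on three independent cell cultures, mean ± SD.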

MDA-MB-231 [25] = assay: Antiproliferative activity against human MDA-MB-231 cells assessed as reduction in cell proliferation at 5 uM measured after 48 hrs by IncuCyte live-cell imaging assay; assay type: functional; procedure, shortened: as §4
[26] = Inhibition of TEAD4/Yap1 (unknown origin) interaction measured after 24 hrs by fluorescence polarization assay; parameters: species or system Homo sapiens
[27] = Inhibition of TEAD (unknown origin) transfected in HEK293T cells assessed as inhibition of TEAD transcriptional activity measured after 24 hrs by luciferase reporter gene assay; assay type: cell-based; conditions: Homo sapiens, HEK-293T
[28] = biological target: T1, Transcriptional enhancer factor TEF-4; assay: Binding affinity to external surface of N-terminal His6-tagged human TEAD2 (217 to 447 residues) expressed in Escherichia coli BL21(DE3) assessed as melting temperature by Nano Differential scanning fluorometry
Procedure, shortened: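 Thermal stability of hTEAD2_217-447 measured by NanoDSF, which reads intrinsic aromatic-residue fluorescence, with and without ligand.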

Question: For `NCCCCn1cc(C(=O)NCc2ccccc2)c(-c2ccc(Cl)c(Cl)c2)n1`, which Activity (HEK-293T) is on record?
Answer: The Activity was “Toxic”.

Question: For `CCOC(=O)c1cn(CCCCN)nc1-c1ccc(Cl)c(Cl)c1`, which Activity (SH-SY5Y [1]) is on record?
Answer: The Activity was “inactive”.

Question: And the inhibition (MDA-MB-231 [2])?
Answer: Its inhibition is “Active”.

Question: What about the Activity (SH-SY5Y [3]) of the same molecule?
Answer: Its Activity is “inactive”.

Question: And the inhibition (HeLa [4])?
Answer: Its inhibition is “Active”.

Question: What about the inhibition (MDA-MB-231 [5]) of the same molecule?
Answer: The inhibition was “Active”.

Question: And the inhibition (HeLa [6])?
Answer: The inhibition was “Active”.

Question: And the inhibition (HeLa [7])?
Answer: The inhibition was “Active”.

Question: And the inhibition (HeLa [8])?
Answer: The inhibition was “Active”.

Question: What about the inhibition (HeLa [9]) of the same molecule?
Answer: Its inhibition is “Active”.

Question: What about the inhibition (MDA-MB-231 [10]) of the same molecule?
Answer: Its inhibition is “Active”.

Question: What about the Activity (SH-SY5Y [11]) of the same molecule?
Answer: The Activity was “inactive”.

Question: What about the inhibition (MDA-MB-231 [12]) of the same molecule?
Answer: The inhibition was “Active”.

Question: And the inhibition (HeLa [13])?
Answer: Its inhibition is “Active”.

Question: What about the Activity (SH-SY5Y [14]) of the same molecule?
Answer: The Activity was “inactive”.

Question: What about the inhibition (MDA-MB-231 [15]) of the same molecule?
Answer: The inhibition was “Active”.

Question: What about the Activity (SH-SY5Y [16]) of the same molecule?
Answer: Its Activity is “inactive”.

Question: And the inhibition (MDA-MB-231 [17])?
Answer: Its inhibition is “Active”.

Question: And the inhibition (HEK293T)?
Answer: The inhibition was “Active”.

Question: And the pIC50 [18]?
Answer: Its pIC50 is 5.35.

Question: What about the Activity (SH-SY5Y [19]) of the same molecule?
Answer: The Activity was “inactive”.

Question: What about the Activity (SH-SY5Y [20]) of the same molecule?
Answer: Its Activity is “inactive”.

Question: What about the inhibition at 10 µM (MDA-MB-231 [21]) of the same molecule?
Answer: The inhibition at 10 µM was 60%.

Question: What about the inhibition (MDA-MB-231 [22]) of the same molecule?
Answer: Its inhibition is “Active”.

Question: What about the inhibition (HeLa [23]) of the same molecule?
Answer: The inhibition was “Active”.

Question: And the pKd [24]?
Answer: Its pKd is 4.46.

Question: What about the inhibition at 5 µM (MDA-MB-231 [25]) of the same molecule?
Answer: The inhibition at 5 µM was 40%.

Question: Which Activity (HEK-293T) does the source give for `NCCCn1cc(C(=O)NCCc2ccccc2)c(-c2ccc(Cl)c(Cl)c2)n1` here?
Answer: The Activity was “Toxic”.

Question: Which inhibition (HEK293T) does the source give for `O=C(O)CCCn1cc(C(=O)NCc2ccccc2)c(-c2ccc(Cl)c(Cl)c2)n1` here?
Answer: The inhibition was “inactive”.

Question: What about the pKd [24] of the same molecule?
Answer: The pKd was 5.34.

Question: With `O=C(CCl)c1ccccc1Nc1cccc(C(F)(F)F)c1` as the molecule, how does the pEC50 [26] read?
Answer: The pEC50 was 5.23.

Question: Which inhibition (HEK293T) does the source give for `O=C(O)CCn1cc(C(=O)NCCc2ccccc2)c(-c2ccc(Cl)c(Cl)c2)n1` here?
Answer: Its inhibition is “inactive”.

Question: What about the pKd [24] of the same molecule?
Answer: Its pKd is 5.29.

Question: For `CCOC(=O)c1cn(CCCN)nc1-c1ccc(Cl)c(Cl)c1`, which inhibition (HEK293T) is on record?
Answer: The inhibition was “Active”.

Question: With `COc1ccc2c(c1)/C(=N/NC(=O)c1nnn(-c3ccccc3N)c1-c1ccc(Cl)c(Cl)c1)C(=O)N2` as the molecule, how does the pIC50 [27] read?
Answer: The pIC50 was 5.77.

Question: For `O=C(O)CCn1cc(C(=O)NCc2ccccc2)c(-c2ccc(Cl)c(Cl)c2)n1`, which inhibition (HEK293T) is on record?
Answer: Its inhibition is “inactive”.

Question: With `Nc1nonc1-n1nnc(C(=O)N/N=C2\C(=O)Nc3ccccc32)c1-c1ccc(Cl)c(Cl)c1` as the molecule, how does the pIC50 [27] read?
Answer: The pIC50 was 5.19.

Question: For `O=C(O)c1cccnc1Nc1cccc(C(F)(F)F)c1`, which Tm [28] is on record?
Answer: The Tm was 50.3 °C.

Question: For `O=C(O)CCCn1cc(C(=O)NCCc2ccccc2)c(-c2ccc(Cl)c(Cl)c2)n1`, which inhibition (HEK293T) is on record?
Answer: The inhibition was “inactive”.

Question: Which Activity (HEK-293T) does the source give for `NCCCn1cc(C(=O)NCc2ccccc2)c(-c2ccc(Cl)c(Cl)c2)n1` here?
Answer: Its Activity is “Toxic”.

Question: With `NCCn1cc(C(=O)NCc2ccccc2)c(-c2ccc(Cl)c(Cl)c2)n1` as the molecule, how does the Activity (HEK-293T) read?
Answer: The Activity was “Toxic”.

Question: For `NCCCCn1cc(C(=O)NCCc2ccccc2)c(-c2ccc(Cl)c(Cl)c2)n1`, which Activity (HEK-293T) is on record?
Answer: Its Activity is “Toxic”.
